# Screening results (PubChem BioAssay)
# M4 PAM = positive allosteric modulators of human muscarinic M4 receptor; AID 624126; P08173; actives 0.4% (n = 360,000); CHO-K1 hM4/Gqi5, Fluo-8 calcium fluorescence, ACh EC20; 0% = ACh EC20, 100% = maximal ACh; activation, % at 3 µM;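 active means activation above its plate's cutoff, the mean activation of sample wells plus 3 SD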
# Target sequence (P08173 whole entry, looked up): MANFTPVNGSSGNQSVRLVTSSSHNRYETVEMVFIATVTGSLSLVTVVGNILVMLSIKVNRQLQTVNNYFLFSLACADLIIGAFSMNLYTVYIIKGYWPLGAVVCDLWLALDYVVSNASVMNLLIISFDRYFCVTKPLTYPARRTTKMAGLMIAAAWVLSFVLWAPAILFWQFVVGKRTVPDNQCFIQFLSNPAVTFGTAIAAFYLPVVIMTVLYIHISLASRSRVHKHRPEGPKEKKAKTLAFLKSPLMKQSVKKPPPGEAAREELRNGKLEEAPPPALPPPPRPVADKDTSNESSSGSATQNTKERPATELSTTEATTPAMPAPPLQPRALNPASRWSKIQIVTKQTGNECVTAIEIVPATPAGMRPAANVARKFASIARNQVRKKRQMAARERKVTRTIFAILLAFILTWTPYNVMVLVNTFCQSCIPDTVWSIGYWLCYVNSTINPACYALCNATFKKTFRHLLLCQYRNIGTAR
# CHRM5 agonist = agonists of human muscarinic M5 receptor (CHRM5); AID 624037; actives 0.19% (n = 360,000); CHO-K1 hM5 cells, Fluo-8 calcium fluorescence; 0% DMSO wells, 100% maximal acetylcholine response; P08912; activation, % at 3 µM;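 active means activation above the run's mean over test compounds plus 3 SD, cut at about 23% in these data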;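 further: signal is peak over basal fluorescence ratio across the kinetic read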
# M5 PAM = potentiates acetylcholine response at human M5 receptor | P08912 | CHO-K1 hM5, Fluo-8 calcium, ACh EC20 PAM; 0% = ACh EC20, 100% = ACh EC100 | activation, % at 3 µM | actives 0.3% (n = 360,000);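 active means activation above the run cutoff, the mean activation of all test compounds plus 3 SD, cut at about 18% in these data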
#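 Probe or stimulus: acetylcholine, EC20 level; Assay system: human M5 receptor in CHO-K1 cells; Schedule: compound preincubation 140 s before EC20 acetylcholine addition; Technique: intracellular calcium via Fluo-8 fluorescence; Dosing: single-point, 3 µM nominal; Read-out basis: percent activation from peak-over-basal fluorescence ratio, scaled EC20-to-EC100 acetylcholine; Repeats: one well per compound, no replicates.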
# CHRM4 agonist = CHRM4 agonism in calcium assay | actives 0.14% (n = 360,000) | P08173 | CHO-K1 hM4/Gqi5, Fluo-8 calcium fluorescence; vehicle 0%, full acetylcholine response 100% | activation, % at 3 µM;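 active means activation above the run mean over all test wells plus 3 SD, cut at about 32% in these data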;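 further: peak over basal fluorescence ratio per well then scaled between controls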
# CHRM4 antagonist = blocks acetylcholine activation of human M4 receptor; P08173; CHO-hM4 cells, ACh EC80, Fluo-8 calcium fluorescence; inhibition, % at 3 µM; actives 0.73% (n = 360,000);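 active means inhibition above its plate's cutoff, the mean inhibition of sample wells plus 3 SD, cut at about 27% in these data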
# M5 antag = CHRM5 antagonism in calcium assay; AID 624040; inhibition, % at 3 µM; CHO-hM5 cells, Fluo-8 calcium fluorescence, ACh EC80; P08912; actives 0.59% (n = 360,000);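 active means inhibition above a per-plate cutoff, the mean of that plate's test compounds plus 3 SD, cut at about 27% in these data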
# Hits are given with their value; 0 = inactive. Most compounds without a hit are left out; they make up all but 1.9% or so of the library.
SMILES,M4 PAM,CHRM5 agonist,M5 PAM,CHRM4 agonist,CHRM4 antagonist,M5 antag
COc1ccccc1OCCNC(=O)c1ccc(C(C)(C)C)cc1,0,0,20.4,0,0,0
CCOC(=O)c1csc(-c2ccc(OC)c(OC)c2)n1,0,0,0,0,0,0
COc1ccc(C2=Nn3c(nnc3-c3ccccc3F)SC2)cc1OC1CCOC1 (stereo not drawn),0,0,0,0,0,0
O=C(c1c(F)cccc1F)N(Cc1ccccn1)C1CC1,18,0,0,0,0,0
CC(=O)Nc1ccc(NC(=O)CSc2nnc(NC(=O)c3ccc(Br)o3)s2)cc1,0,0,0,0,0,0
O=c1o[nH]c(-c2ccccc2)c1-c1ccccc1,0,0,0,0,0,0
CC[C@H](C)[C@H]1CNC(=S)N1CC1CCN(CC2CCC(C)CC2)CC1 (stereo partly drawn),0,0,0,0,0,0
O=C(Nc1cccc(NC(=O)c2ccc(-c3ccc(Br)cc3)o2)c1)c1ccco1,0,0,0,0,31.6,31.2
O=C(Nc1ccccc1Br)c1cc(=O)c2ccccc2o1,0,0,0,0,0,0
Fc1ccc(-c2[nH]ncc2CN2CCN(c3ccc(F)cc3)CC2)cc1,0,31,0,0,0,0
O=C(NCCN1CCOCC1)c1ccc2c(c1)N(Cc1ccccc1)C(=O)CS2,0,0,0,0,37,0
CCN1/C(=c2/s/c(=C3/C(=O)N(c4ccccc4)N=C3C)n(CC)c2=O)C=Cc2ccccc21,0,0,0,0,0,0
COc1ccc(CCC(=O)OCC(=O)Nc2sccc2C#N)cc1,0,0,0,0,0,0
O=C1NC2(CCCCCC2)C(=O)N1Cc1ccccc1F,0,0,0,0,0,0
CCN1/C(=C/C(C)=O)Sc2ccc(OC)cc21,0,0,0,0,0,0
CS(=O)(=O)N(CC(=O)N1CCc2ccccc2C1)c1ccc(Cl)cc1F,0,0,0,0,0,0
CCCCn1nnnc1C(c1ccc(OC)cc1)N1CCN(C/C=C/c2ccccc2)CC1 (stereo not drawn),0,0,0,0,0,0
Cc1ccccc1NC(=O)C(=O)c1cn(C)c2ccccc12,0,0,0,0,0,0
Cc1ccc(C(=O)Cn2c(C)cc(C)c(C#N)c2=O)cc1,0,0,29,0,0,0
Nc1nc2ccc(Cl)cc2cc1C(=O)NCCc1c[nH]c2ccccc12,0,0,0,0,28,0
O=C(Nc1cccc(F)c1)Nc1ccnn1C1CCN(C(=O)c2cscn2)CC1,0,0,0,0,0,0
O=C(C1=C(O)C(=O)N(c2ccccc2)C1c1ccc([N+](=O)[O-])cc1)c1cccs1 (stereo not drawn),0,0,0,0,0,0
Cc1c(CCOC(=O)c2cc([N+](=O)[O-])cc([N+](=O)[O-])c2)sc[n+]1CC(=O)c1ccccc1,0,0,0,0,0,0
CCc1ccc(OCC(=O)Nc2ccncc2)cc1,0,0,0,0,0,0
O=C(CN1C(=O)c2ccccc2S1(=O)=O)NCc1ccccc1,0,0,0,0,0,0
SMILES,M4 PAM,CHRM5 agonist,M5 PAM,CHRM4 agonist,CHRM4 antagonist,M5 antag
Cc1c(CCOC(=O)c2ccccc2)sc[n+]1Cc1ccccc1,0,0,0,0,64,95
O=C(Nc1ccc(F)cc1)Nc1ccccc1F,0,0,0,0,0,0
Cn1nc(C(C)(C)C)c([N+](=O)[O-])c1C(=O)NC(C)(C)C,32,0,0,0,0,0
CC(C)CC(NC(=O)c1ccccc1NC(=O)c1ccccc1)C(=O)O (stereo not drawn),0,0,0,0,0,0
Cc1ccc(C2NC(=S)NC3=C2C(=O)CCC3)cc1 (stereo not drawn),0,0,0,0,0,0
O=C1NCCc2c1[nH]c1c(Cl)ccc(Cl)c21,0,0,20.6,0,0,0
CCCc1ccc(S(=O)(=O)NCc2nnc(SC)n2C)cc1,0,0,0,0,0,0
O=C(Nc1nnc(C23CC4CC(CC(C4)C2)C3)s1)c1ccc(N2C(=O)CCC2=O)cc1,0,0,0,0,60,0
COc1ccc(C2CC(c3ccccc3)=NN2c2ccc(C(N)=O)cc2)cc1 (stereo not drawn),0,0,0,0,0,30
COC(=O)c1cn(-c2ccccc2)nc1-c1ccc(OC)c(OC)c1,0,0,19.2,0,0,0
C=CCN(CC=C)C(=O)Nc1ccc2nc(C)sc2c1,21.2,0,0,0,0,0
CCOC(=O)C1(C)CCN1C(=O)c1csnn1 (stereo not drawn),0,0,0,0,0,0
CC1(C)Cc2c(c(N3CCOCC3)nc3sc(C(=O)Nc4ccccc4)c(N)c23)CO1,0,0,0,0,0,0
O=C(Nc1nc2nccc(-c3ccccc3)n2n1)c1ccccc1,0,0,0,0,100,0
O=C(C[C@@H]1CC[C@@H]2[C@H](COC[C@H](O)CN2Cc2cccc(C(F)(F)F)c2)O1)NCc1ccc(Cl)cc1,0,0,0,0,0,0
Cc1onc(-c2ccccc2)c1C(=O)NNC(=S)NC(=O)c1ccc(Cl)cc1Cl,0,30.3,0,113.2,0,0
CN(C)C(=O)c1ccc(-c2cc(C(F)(F)F)n(C)n2)s1,0,0,0,0,0,0
COc1cc(SSc2cc(OC)cc([N+](=O)[O-])c2N)c(N)c([N+](=O)[O-])c1,0,0,0,0,0,0
Cc1cccc(-c2noc(-c3csc([C@@H]4C[C@H](O)[C@@H](CO)O4)n3)n2)c1,0,0,0,0,0,29
